Source: ChEMBL document CHEMBL1123129, “Hypolipidemic activity of indan-1,3-dione derivatives in rodents” (J Med Chem, 1985)

Assays:
Rattus norvegicus [1] = test: Compound was evaluated for the hypolipidemic activity at 20 mg/kg per day orally for 14 days on protein content in rat liver; assay type: functional; conditions: route oral
How it was run: (§1)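 Male Sprague–Dawley rats were dosed orally for 14 days. Liver, small intestine and a 24-h fecal collection were lipid-extracted. Extracts were assayed for cholesterol (modified Liebermann–Burchard), triglyceride (enzymatic kit), neutral lipids, phospholipids and protein. Values are % of 1% CMC vehicle control, mean ± SD, N = 6.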

Mus musculus [2] = test: In Vivo effect for the hypolipidemic activity on Acetyl-CoA carboxylase in CF1 mice after 16 days administered orally at a dose of 60 mg/kg; assay type: functional; conditions: route oral
How it was run: (§2)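 CF1 male mice are dosed orally at 10–60 mg/kg per day for 16 days, with 1% CMC as the control vehicle. Liver is homogenized at 10% in 0.25 M sucrose + 0.001 M EDTA, pH 7.2. Enzymes are assayed by literature methods, with Lowry protein. Activity is given as % of control (X ± SD, N = 6), with p from Student's t test.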

Rattus norvegicus [3] = test: Compound was evaluated for the hypolipidemic activity at 20 mg/kg per day orally for 14 days on cholesterol content in rat small intestine.; assay type: functional; conditions: route oral; how it was run: as §1
[4] = target: T1, ATP-citrate synthase (Mus musculus) (UniProt Q91V92); test: In Vitro evaluation for the CF1 liver enzyme activity on ATP-dependent citrate exchange at concentration 50 uM
T1 sequence (whole entry): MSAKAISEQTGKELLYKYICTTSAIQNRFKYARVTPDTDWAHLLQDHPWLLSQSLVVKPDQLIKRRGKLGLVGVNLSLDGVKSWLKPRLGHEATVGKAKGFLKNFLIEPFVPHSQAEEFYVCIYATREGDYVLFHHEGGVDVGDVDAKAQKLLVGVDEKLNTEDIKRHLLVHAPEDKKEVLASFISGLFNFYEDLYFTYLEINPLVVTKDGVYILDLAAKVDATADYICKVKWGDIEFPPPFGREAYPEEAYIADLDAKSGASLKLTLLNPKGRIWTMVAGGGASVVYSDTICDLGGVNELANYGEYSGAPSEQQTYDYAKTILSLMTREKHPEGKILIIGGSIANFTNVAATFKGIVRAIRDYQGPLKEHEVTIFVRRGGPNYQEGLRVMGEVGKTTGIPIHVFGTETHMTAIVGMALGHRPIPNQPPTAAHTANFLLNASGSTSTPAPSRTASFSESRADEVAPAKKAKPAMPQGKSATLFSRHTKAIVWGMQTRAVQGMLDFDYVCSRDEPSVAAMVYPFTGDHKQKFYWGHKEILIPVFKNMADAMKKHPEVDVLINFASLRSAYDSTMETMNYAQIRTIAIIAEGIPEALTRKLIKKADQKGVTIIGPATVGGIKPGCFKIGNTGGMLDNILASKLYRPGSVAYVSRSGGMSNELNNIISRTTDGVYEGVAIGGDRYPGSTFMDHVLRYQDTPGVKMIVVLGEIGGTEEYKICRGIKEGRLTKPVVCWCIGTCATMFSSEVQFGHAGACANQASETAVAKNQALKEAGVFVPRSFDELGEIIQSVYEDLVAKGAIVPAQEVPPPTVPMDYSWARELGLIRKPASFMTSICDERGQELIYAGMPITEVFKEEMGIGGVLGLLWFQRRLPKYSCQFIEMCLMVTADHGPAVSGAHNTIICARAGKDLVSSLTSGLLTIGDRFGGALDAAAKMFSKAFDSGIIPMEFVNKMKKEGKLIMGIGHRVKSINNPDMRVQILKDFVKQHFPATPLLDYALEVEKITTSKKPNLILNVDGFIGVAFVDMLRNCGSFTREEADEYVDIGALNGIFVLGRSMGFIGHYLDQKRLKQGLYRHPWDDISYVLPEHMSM
How it was run: (§3)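 Liver was taken from CF1 male mice and made into 10% homogenates, which were incubated with test compound at 50, 100 or 200 µM. Each enzyme was assayed by its literature method, and protein was measured by Lowry. N = 6. Activity is expressed as % of untreated control ± SD.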

Mus musculus [5] = organism: Mus musculus; test: In Vitro evaluation for the CF1 liver enzyme activity on phosphatidate phosphohydrolase at concentration 50 uM
How it was run: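 Mouse liver enzymes assayed in vitro on 10% homogenates of CF1 male mouse liver, with test drug added at 50–200 μM. Each enzyme follows a published procedure. Protein is measured by Lowry. Activity is given as % of untreated control (X ± SD, N = 6).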

Mus musculus [6] = test: In Vivo effect for the hypolipidemic activity on phosphatidate phosphohydrolase in CF1 mice after 16 days administered orally at a dose of 20 mg/kg; assay type: organism-based; parameters: dose 20 mg/kg; how it was run: as §2
Rattus norvegicus [7] = test: Compound was evaluated for the hypolipidemic activity at 20 mg/kg per day orally for 14 days on neutral lipids content in rat small intestine.; assay type: functional; conditions: route oral; how it was run: as §1
[8] = target: Acetyl-CoA carboxylase 1 (Mus musculus) (UniProt Q5SWU9); test: In Vitro evaluation for the CF1 liver enzyme activity on Acetyl-CoA carboxylase at concentration 200 uM; how it was run: as §3
[9] = target: Cholesterol 7-alpha-hydroxylase (Cytochrome P450 7A1) (Mus musculus, UniProt Q64505); test: In vivo effect on Cholesterol 7-alpha-hydroxylase activity in CF1 mice after 16 days at 10 mg/kg oral dose; assay type: functional, organism-based; parameters: dose 10 mg/kg, route oral; conditions: read-out: Control; how it was run: as §2
Cholesterol 7-alpha-hydroxylase (Cytochrome P450 7A1), sequence (Q64505 whole entry): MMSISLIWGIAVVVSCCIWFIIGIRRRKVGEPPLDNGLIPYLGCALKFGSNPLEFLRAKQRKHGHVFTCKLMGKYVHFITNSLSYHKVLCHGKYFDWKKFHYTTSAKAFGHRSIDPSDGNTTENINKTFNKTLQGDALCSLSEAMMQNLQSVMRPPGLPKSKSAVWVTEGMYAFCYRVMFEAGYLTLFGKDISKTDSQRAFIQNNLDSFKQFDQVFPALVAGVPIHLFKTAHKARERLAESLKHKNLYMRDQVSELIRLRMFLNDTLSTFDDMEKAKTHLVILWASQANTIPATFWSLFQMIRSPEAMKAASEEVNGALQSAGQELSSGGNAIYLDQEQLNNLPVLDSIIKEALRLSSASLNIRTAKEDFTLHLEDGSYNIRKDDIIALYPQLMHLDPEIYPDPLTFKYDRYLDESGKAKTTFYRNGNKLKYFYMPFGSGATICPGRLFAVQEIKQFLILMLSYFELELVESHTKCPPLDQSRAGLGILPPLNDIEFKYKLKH

[10] = target: T2, 3-hydroxy-3-methylglutaryl-coenzyme A reductase (Mus musculus) (UniProt Q01237); test: In Vivo effect for the hypolipidemic activity on HMG-CoA reductase in CF1 mice after 16 days of oral administration at a dose of 40 mg/kg; assay type: organism-based; parameters: dose 40 mg/kg; how it was run: as §2
T2 sequence (whole entry): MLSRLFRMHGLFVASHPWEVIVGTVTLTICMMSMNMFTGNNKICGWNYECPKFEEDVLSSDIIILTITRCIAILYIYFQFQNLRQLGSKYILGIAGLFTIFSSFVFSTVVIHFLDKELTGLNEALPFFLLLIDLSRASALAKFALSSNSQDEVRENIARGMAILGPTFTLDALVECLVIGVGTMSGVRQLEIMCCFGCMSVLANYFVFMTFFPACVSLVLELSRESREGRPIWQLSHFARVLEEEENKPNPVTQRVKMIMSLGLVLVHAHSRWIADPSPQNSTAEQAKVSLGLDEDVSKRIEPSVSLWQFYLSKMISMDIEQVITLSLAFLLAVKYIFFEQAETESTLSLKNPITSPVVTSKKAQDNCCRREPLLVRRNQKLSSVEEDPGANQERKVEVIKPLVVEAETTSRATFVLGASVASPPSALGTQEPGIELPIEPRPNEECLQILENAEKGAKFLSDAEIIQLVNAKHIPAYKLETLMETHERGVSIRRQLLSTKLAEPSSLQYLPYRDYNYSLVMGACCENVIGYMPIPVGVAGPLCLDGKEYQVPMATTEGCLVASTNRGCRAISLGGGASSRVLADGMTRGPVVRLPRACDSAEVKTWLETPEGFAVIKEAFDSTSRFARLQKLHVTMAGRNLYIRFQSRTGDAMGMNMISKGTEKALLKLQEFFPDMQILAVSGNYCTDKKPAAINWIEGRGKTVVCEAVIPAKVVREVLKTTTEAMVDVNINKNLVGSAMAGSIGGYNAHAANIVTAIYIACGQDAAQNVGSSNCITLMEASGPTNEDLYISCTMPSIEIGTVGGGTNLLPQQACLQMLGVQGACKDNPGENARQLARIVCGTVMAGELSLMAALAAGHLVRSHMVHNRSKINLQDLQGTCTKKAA

- Control [4]: 72%
- Control (Mus musculus [5]): 36%
- Control [8]: 67%
- activity at 384 h [9]: 52%
- Control [10]: 114%
SMILES: COc1ccc(C2C(=O)c3ccccc3C2=O)cc1 [ANISINDIONE]
- Control (Rattus norvegicus [1]): 100%
- Control (Mus musculus [2]): 97%
- Control (Rattus norvegicus [3]): 87%
- Control (Mus musculus [6]): 35%
- Control (Rattus norvegicus [7]): 95%
